The source made the active and inactive calls.
Experiments:
Mus musculus [1] = assay: Anticonvulsant activity in mouse assessed as protection against subcutaneous pentylenetetrazole-induced seizures at 50 mg/kg, ip measured for 30 mins post pentylenetetrazole challenge at 0.5 hrs after compound dosing relative to control; assay type: functional
Mus musculus [2] = assay: Anticonvulsant activity in mouse assessed as protection against subcutaneous pentylenetetrazole-induced seizures at 100 mg/kg, ip measured for 30 mins post pentylenetetrazole challenge at 0.5 hrs after compound dosing relative to control; assay type: functional
Mus musculus [3] = assay: Anticonvulsant activity in mouse assessed as protection against subcutaneous pentylenetetrazole-induced seizures by measuring latency time of tonic seizures at 100 mg/kg, ip measured for 30 mins post pentylenetetrazole challenge at 0.5 hrs after compound dosing (reference value: 562.8 to 614.9 secs); assay type: functional
Mus musculus [4] = assay: Toxicity in mouse at 20 mg/kg, ip measured during maximal electroshock seizure test; assay type: organism-based; details: in vivo
Mus musculus [5] = assay: Analgesic activity in mouse assessed as decrease in time of paw licking during phase 2 at 24 mg/kg, ip measured for 15 to 30 mins by formalin test relative to control; assay type: functional; set-up: scale not given: the % may be the effect or the level left
Outline: (§1)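 Formalin test in mice: 20 μL of 5% formalin injected intraplantarly into the right hind paw. Each mouse was observed alone in a glass beaker for 30 min. Time (s) spent licking or biting the injected paw was recorded at 0–5 min (acute phase) and 15–30 min (inflammatory phase).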

Mus musculus [6] = assay: Anticonvulsant activity in mouse assessed as current strength required to induce tonic hind-limb extension in 50% of the animals at 10 mg/kg, ip by maximal electroshock seizure threshold test (reference value: 6.05 to 8.13 mA); assay type: functional
Mus musculus [7] = assay: Toxicity in mouse at 100 mg/kg, ip measured during maximal electroshock seizure test; assay type: organism-based; details: in vivo
Mus musculus [8] = assay: Anticonvulsant activity in mouse assessed as protection against maximal electroshock-induced seizures at 100 mg/kg, ip; assay type: functional, organism-based
Outline: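 Mice dosed ip; maximal seizures induced by auricular electroshock (25 mA, 500 V, 50 Hz, 0.2 s). Endpoint: hind-limb tonic extension; animals without it scored protected. Read-out is number protected over number tested.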

Mus musculus [9] = assay: Neurotoxicity in mouse assessed as motor impairment by measuring loss of coordination at 24 mg/kg, ip measured for 60 secs by chimney test relative to control; assay type: toxicity, organism-based; details: in vivo, 1 min
Outline: (§2)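 Mice dosed ip; trained, selected animals placed in a horizontal tube 25 cm long and 2.5 cm in diameter, then tube reversed so mice must climb out backward. Read-outs: escape time (s) ± SEM and % animals losing coordination versus control. Unpaired t test.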

[10] = Protection index, ratio of TD50 for neurotoxicity in ip dosed mouse by rotarod test to ED50 for anticonvulsant activity in mouse by maximal electroshock seizure test; assay type: toxicity, organism-based; details: in vivo, read-out: Ratio TD50/ED50
Mus musculus [11] = assay: Anticonvulsant activity in ip dosed mouse assessed as protection against maximal electroshock-induced seizures; assay type: functional
Outline: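 Mice were dosed ip. Maximal seizures were induced by auricular electrodes (25 mA, 500 V, 50 Hz, 0.2 s). Absence of hind-limb tonic extension counted as protection. […] Motor impairment was scored on a 10 rpm rotarod, giving TD50 the same way.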

Mus musculus [12] = assay: Toxicity in mouse at 25 mg/kg, ip measured during maximal electroshock seizure test; assay type: organism-based; details: in vivo
Mus musculus [13] = assay: Toxicity in mouse at 30 mg/kg, ip measured during maximal electroshock seizure test; assay type: organism-based; details: in vivo
Mus musculus [14] = assay: Analgesic activity in mouse assessed as decrease in time of paw licking during phase 1 at 24 mg/kg, ip measured for 5 mins by formalin test relative to control; assay type: functional; set-up: scale not given: the % may be the effect or the level left; outline: as §1
Mus musculus [15] = assay: Neurotoxicity in mouse assessed as motor impairment by measuring time of escaping from chimney at 24 mg/kg, ip measured for 60 secs (reference value: 8.87 +/- 1.79 secs); assay type: toxicity, organism-based; details: in vivo, 1 min; outline: as §2
Mus musculus [16] = assay: Anticonvulsant activity in mouse assessed as increase in electroconvulsive threshold at 10 mg/kg, ip by maximal electroshock seizure threshold test relative to control; assay type: functional
Mus musculus [17] = assay: Toxicity in mouse assessed as effect on spontaneous activity at 24 mg/kg, ip measured for 30 mins by photoresistor actometer relative to control; assay type: organism-based; details: in vivo, 0.5 h
Outline: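 Mice dosed ip; locomotor activity by photoresistor actometers counting light-beam interruptions. Each mouse was habituated 30 min in a cage, then crossings were counted over a 30 min session. Data are mean ± SEM and % change vs control; unpaired t test.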

[18] = Neurotoxicity in ip dosed mouse assessed as motor impairment measured after 15 mins by rotarod test; details: in vivo
Mus musculus [19] = assay: Anticonvulsant activity in mouse assessed as current strength required to induce tonic hind-limb extension in 50% of the animals at 2.5 mg/kg, ip by maximal electroshock seizure threshold test (reference value: 6.05 to 8.13 mA); assay type: functional
[20] = Neurotoxicity in ip dosed mouse assessed as motor impairment measured for one min by rotarod test; assay type: toxicity, organism-based; details: in vivo
Outline: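 Mice trained on an accelerating rotarod, then tested at least 24 h later after ip pretreatment, on a rod turning at 10 rpm. Neurotoxicity was scored as failure to stay on the rod for one minute. Read-out is mice impaired over mice tested.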

Mus musculus [21] = assay: Anticonvulsant activity in mouse assessed as increase in electroconvulsive threshold at 2.5 mg/kg, ip by maximal electroshock seizure threshold test relative to control; assay type: functional

Compound CCC1(C)CC(=O)NC1=O (stereo unspecified) [ETHOSUXIMIDE] has an Activity (Mus musculus [1]) of 123.94%, an Activity (Mus musculus [2]) of 139.06% and a Time (Mus musculus [3]) of 1470 s.

For Cc1cccc(Cl)c1OCCOCCNCC(O)c1ccccc1 (racemic), the Activity (Mus musculus [4]) was “Non-Toxic”, the Activity (Mus musculus [5]) was 8.8% and the Activity (Mus musculus [6]) was 11.09 mA. The Activity (Mus musculus [7]) was “Non-Toxic”, the Activity (Mus musculus [8]) was “Active” and the Activity (Mus musculus [9]) was 0%. For the same compound, the selectivity ratio [10] was 4.3, the ED50 (Mus musculus [11]) was 23.9 mg/kg and the Activity (Mus musculus [12]) was “Non-Toxic”. The Activity (Mus musculus [13]) was “Non-Toxic”, the Activity (Mus musculus [2]) was “inactive” and the Activity (Mus musculus [14]) was 8.57%. For the same compound, the Time (Mus musculus [15]) was 3.5 s, the Activity (Mus musculus [16]) was 56.64% and the Activity (Mus musculus [17]) was 44.39%. For the same compound, the Time (Mus musculus [3]) was 219.6 s.

Work on COC[C@@H](NC(C)=O)C(=O)NCc1ccccc1 [LACOSAMIDE] yielded an Activity (Mus musculus [6]) of over 25 mA, a TD50 at 0.25 h [18] of 42.5 mg/kg and an Activity (Mus musculus [16]) of over 413.22%.

O=C1NC(=O)C(c2ccccc2)(c2ccccc2)N1 [PHENYTOIN] gave an Activity (Mus musculus [19]) of 7.46 mA, a TD50 at 1 min [20] of 68.7 mg/kg and a selectivity ratio [10] of 10.3. It also gave an Activity (Mus musculus [21]) of 23.31%.

Source: ChEMBL document CHEMBL4261484, “Design, synthesis and anticonvulsant-analgesic activity of new N-[(phenoxy)alkyl]- and N-[(phenoxy)ethoxyethyl]aminoalkanols” (Medchemcomm, 2017)
